In ChEMBL document CHEMBL4043131, “New prodrugs of two pyrimidine acyclic nucleoside phosphonates: Synthesis and antiviral activity” (Bioorg Med Chem, 2017):
Activity calls are given as the source filed them. No cut-off for these calls is given here.

Columns and labels:
Human alphaherpesvirus 1 [1] = assay: Antiviral activity against wild type Herpes simplex virus 1 KOS infected in HEL cells assessed as inhibition of virus-induced cytopathic effect; type: functional, cell-based; details: Human alphaherpesvirus 1, KOS
Human alphaherpesvirus 2 = assay: Antiviral activity against Herpes simplex virus 2 G infected in HEL cells assessed as inhibition of virus-induced cytopathic effect; type: functional, cell-based; details: Human alphaherpesvirus 2, strain G
Method in brief: (§1)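 Confluent cell monolayers were infected with 100 CCID50 of virus (1 CCID50 = dose infecting 50% of cultures) and incubated with varying compound concentrations. Cytopathicity was scored once complete in untreated infected controls.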

Human alphaherpesvirus 1 [2] = assay: Antiviral activity against thymidine kinase-deficient ACV-resistant Herpes simplex virus 1 KOS infected in HEL cells assessed as inhibition of virus-induced cytopathic effect; type: functional, cell-based; details: Human alphaherpesvirus 1, KOS
Human alphaherpesvirus 3 [3] = assay: Antiviral activity against wild type thymidine kinase expressing Varicella-Zoster virus Oka infected in HEL cells assessed as inhibition of virus-induced plaque formation; type: functional, cell-based; details: Human alphaherpesvirus 3, Oka
Method in brief: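 Confluent HEL cultures were inoculated with 20 PFU of VZV and incubated with varying compound concentrations. Plaques were counted once formation was complete in untreated infected controls.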

Human alphaherpesvirus 3 [4] = assay: Antiviral activity against wild type thymidine kinase-deficient Varicella-Zoster virus 07-1 infected in HEL cells assessed as inhibition of virus-induced plaque formation; type: functional, cell-based; details: Human alphaherpesvirus 3, 07-1, HEL
Method in brief: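 HEL fibroblast monolayers were infected with 20 PFU of VZV and kept with varying compound concentrations. Plaques were counted once formation was complete in untreated infected controls.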

Human betaherpesvirus 5 [5] = assay: Antiviral activity against Human cytomegalovirus AD169 infected in HEL cells assessed as inhibition of virus-induced cytopathic effect; type: functional, cell-based; details: Human betaherpesvirus 5, AD169, HEL; method in brief: as §1
Human betaherpesvirus 5 [6] = assay: Antiviral activity against Human cytomegalovirus Davis infected in HEL cells assessed as inhibition of virus-induced cytopathic effect; type: functional, cell-based; details: Human betaherpesvirus 5, Davis; method in brief: as §1
Vaccinia virus = assay: Antiviral activity against Vaccinia virus Lederle infected in HEL cells assessed as inhibition of virus-induced cytopathic effect; type: functional, cell-based; details: Orthopoxvirus vaccinia
[7] = system: Vesicular stomatitis virus; assay: Antiviral activity against Vesicular stomatitis virus infected in HEL cells assessed as inhibition of virus-induced cytopathic effect; type: functional, cell-based
Coxsackievirus B4 = assay: Antiviral activity against Coxsackie virus B4 infected in human HeLA cells assessed as inhibition of virus-induced cytopathic effect; type: functional, cell-based; method in brief: as §1
[8] = Antiviral activity against Respiratory syncytial virus A strain long infected in human HeLA cells assessed as inhibition of virus-induced cytopathic effect; type: functional, cell-based; method in brief: as §1
Human respirovirus 3 = assay: Antiviral activity against Parainfluenza virus 3 infected in African green monkey Vero cells assessed as inhibition of virus-induced cytopathic effect; type: functional; method in brief: as §1
[9] = system: Mammalian orthoreovirus 1; assay: Antiviral activity against Reovirus-1 infected in African green monkey Vero cells assessed as inhibition of virus-induced cytopathic effect; type: functional; method in brief: as §1
Sindbis virus = assay: Antiviral activity against Sindbis virus infected in African green monkey Vero cells assessed as inhibition of virus-induced cytopathic effect; type: functional; method in brief: as §1
Punta Toro virus = assay: Antiviral activity against Punta Toro virus infected in African green monkey Vero cells assessed as inhibition of virus-induced cytopathic effect; type: functional; method in brief: as §1
Feline coronavirus = assay: Antiviral activity against Feline coronavirus infected in CRFK cells assessed as inhibition of virus-induced cytopathic effect; type: functional, cell-based
[10] = Selectivity index, ratio of CC50 for HEL cells to EC50 for Human cytomegalovirus AD169 infected in HEL cells; type: toxicity, cell-based; details: read-out: Ratio CC50/EC50
[11] = Selectivity index, ratio of CC50 for HEL cells to EC50 for wild type Herpes simplex virus 1 KOS infected in HEL cells; type: toxicity, cell-based; details: human, read-out: Ratio CC50/EC50
Method in brief: (§2)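 EC50 is the concentration halving cytopathicity in HEL cells infected with 100 CCID50 HSV. […] Cells were counted by Coulter counter, and CC50 was read from plots of cell number (% of untreated) versus concentration. SI = CC50/EC50.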

[12] = Selectivity index, ratio of CC50 for HEL cells to EC50 for Herpes simplex virus 2 G infected in HEL cells; type: toxicity, cell-based; details: human, read-out: Ratio CC50/EC50; method in brief: as §2
[13] = Selectivity index, ratio of CC50 for HEL cells to EC50 for thymidine kinase-deficient ACV-resistant Herpes simplex virus 1 KOS infected in HEL cells; type: toxicity, cell-based; details: human, read-out: Ratio CC50/EC50; method in brief: as §2
[14] = Selectivity index, ratio of CC50 for HEL cells to EC50 for wild type thymidine kinase expressing Varicella-Zoster virus Oka infected in HEL cells; type: toxicity, cell-based; details: human, read-out: Ratio CC50/EC50
[15] = Selectivity index, ratio of CC50 for HEL cells to EC50 for wild type thymidine kinase-deficient Varicella-Zoster virus 07-1 infected in HEL cells; type: toxicity, cell-based; details: human, read-out: Ratio CC50/EC50
[16] = Selectivity index, ratio of CC50 for HEL cells to EC50 for Human cytomegalovirus Davis infected in HEL cells; type: toxicity, cell-based; details: read-out: Ratio CC50/EC50
Influenza A virus = assay: Antiviral activity against Influenza A virus (H1N1) infected in HEL cells assessed as inhibition of virus-induced cytopathic effect; type: functional, cell-based
Influenza A virus H3N2 = assay: Antiviral activity against Influenza A virus H3N2 infected in HEL cells assessed as inhibition of virus-induced cytopathic effect; type: functional, cell-based
Influenza B virus = assay: Antiviral activity against influenza B virus infected in HEL cells assessed as inhibition of virus-induced cytopathic effect; type: functional, cell-based
HEL = assay: Cytotoxicity against HEL cells assessed as reduction in cell growth after 3 days by coulter counter method; type: cell-based; details: human, hel, 72 h
Method in brief: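 HEL cells were seeded at 5 × 10³ cells/well and grown for 24 h, then given medium containing graded compound concentrations. After 3 days at 37 °C, cells were counted by Coulter counter.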

`CCCCCCCCCCCCCCCCNC(=O)[C@@H](N)Cc1ccc(OP(=O)(COCCn2cnc(N)nc2=O)Oc2ccc(C[C@H](N)C(=O)NCCCCCCCCCCCCCCCC)cc2)cc1` gave an EC50 (Human alphaherpesvirus 1 [1]) of 600 nM, an EC50 (Human alphaherpesvirus 2) of 400 nM and an EC50 (Human alphaherpesvirus 1 [2]) of 400 nM. The EC50 (Human alphaherpesvirus 3 [3]) was 580 nM, the EC50 (Human alphaherpesvirus 3 [4]) was 290 nM and the EC50 (Human betaherpesvirus 5 [5]) was 2160 nM. The EC50 (Human betaherpesvirus 5 [6]) was 480 nM, the EC50 (Vaccinia virus) was over 100000 nM and the Activity [7] was “inactive”. The Activity (Coxsackievirus B4) was “inactive”, the Activity [8] was “inactive” and the Activity (Human respirovirus 3) was “inactive”. The Activity [9] was “inactive”, the Activity (Sindbis virus) was “inactive” and the Activity (Punta Toro virus) was “inactive”. The Activity (Feline coronavirus) was “inactive”, the selectivity ratio [10] was 13 to 56 and the selectivity ratio [11] was 45 to 68. For the same compound, the selectivity ratio [12] was 45 to 68, the selectivity ratio [13] was 45 to 68 and the selectivity ratio [14] was 47 to 93. For the same compound, the selectivity ratio [15] was 47 to 93, the selectivity ratio [16] was 13 to 56 and the Activity (Influenza A virus) was “inactive”. The Activity (Influenza A virus H3N2) was “inactive” and the Activity (Influenza B virus) was “inactive”.

Compound `CCCCCCCCCCCCCCCCCCOCCOP(=O)(O)COCCn1cnc(N)nc1=O` has an EC50 (Human alphaherpesvirus 1 [1]) of 350 nM, an EC50 (Human alphaherpesvirus 2) of 150 nM and an EC50 (Human alphaherpesvirus 1 [2]) of 200 nM. The EC50 (Human alphaherpesvirus 3 [3]) was 320 nM, the EC50 (Human alphaherpesvirus 3 [4]) was 790 nM and the EC50 (Human betaherpesvirus 5 [5]) was 1120 nM. The EC50 (Human betaherpesvirus 5 [6]) was 240 nM, the EC50 (Vaccinia virus) was over 100000 nM and the CC50 (HEL) was 79200 nM. The Activity [7] was “inactive”, the Activity (Coxsackievirus B4) was “inactive” and the Activity [8] was “inactive”. For the same compound, the Activity (Human respirovirus 3) was “inactive”, the Activity [9] was “inactive” and the Activity (Sindbis virus) was “inactive”. For the same compound, the Activity (Punta Toro virus) was “inactive”, the Activity (Feline coronavirus) was “inactive” and the selectivity ratio [10] was 71 to 330. The selectivity ratio [11] was 226 to 528, the selectivity ratio [12] was 226 to 528 and the selectivity ratio [13] was 226 to 528. For the same compound, the selectivity ratio [14] was 100 to 248, the selectivity ratio [15] was 100 to 248 and the selectivity ratio [16] was 71 to 330. For the same compound, the Activity (Influenza A virus) was “inactive”, the Activity (Influenza A virus H3N2) was “inactive” and the Activity (Influenza B virus) was “inactive”.

With `CCOC(=O)[C@H](Cc1ccccc1)NP(=O)(O)COCCn1cnc(N)nc1=O` the EC50 (Human alphaherpesvirus 1 [1]) was over 100000 nM, the EC50 (Human alphaherpesvirus 2) was over 100000 nM and the EC50 (Human alphaherpesvirus 1 [2]) was over 100000 nM. For the same compound, the EC50 (Human alphaherpesvirus 3 [3]) was over 100000 nM, the EC50 (Human alphaherpesvirus 3 [4]) was over 100000 nM and the EC50 (Human betaherpesvirus 5 [5]) was over 100000 nM. For the same compound, the EC50 (Human betaherpesvirus 5 [6]) was over 100000 nM, the EC50 (Vaccinia virus) was over 100000 nM and the CC50 (HEL) was over 100000 nM. For the same compound, the Activity [7] was “inactive”, the Activity (Coxsackievirus B4) was “inactive” and the Activity [8] was “inactive”. The Activity (Human respirovirus 3) was “inactive”, the Activity [9] was “inactive” and the Activity (Sindbis virus) was “inactive”. For the same compound, the Activity (Punta Toro virus) was “inactive”, the Activity (Feline coronavirus) was “inactive” and the Activity (Influenza A virus) was “inactive”. The Activity (Influenza A virus H3N2) was “inactive” and the Activity (Influenza B virus) was “inactive”.

With `Nc1cc(OCCOCP(=O)(O)O)nc(N)n1` the EC50 (Human alphaherpesvirus 1 [1]) was 45000 nM, the EC50 (Human alphaherpesvirus 2) was 20000 nM and the EC50 (Human alphaherpesvirus 1 [2]) was 54000 nM. It also gave an EC50 (Human alphaherpesvirus 3 [3]) of 2070 nM, an EC50 (Human alphaherpesvirus 3 [4]) of 4720 nM and an EC50 (Human betaherpesvirus 5 [5]) of over 100000 nM. For the same compound, the EC50 (Human betaherpesvirus 5 [6]) was over 100000 nM, the EC50 (Vaccinia virus) was over 100000 nM and the CC50 (HEL) was 90300 nM. For the same compound, the Activity [7] was “inactive”, the Activity (Coxsackievirus B4) was “inactive” and the Activity [8] was “inactive”. For the same compound, the Activity (Human respirovirus 3) was “inactive”, the Activity [9] was “inactive” and the Activity (Sindbis virus) was “inactive”. For the same compound, the Activity (Punta Toro virus) was “inactive”, the Activity (Feline coronavirus) was “inactive” and the selectivity ratio [11] was 1.72 to 4.5. The selectivity ratio [12] was 1.72 to 4.5, the selectivity ratio [13] was 1.72 to 4.5 and the selectivity ratio [14] was 19 to 44. For the same compound, the selectivity ratio [15] was 19 to 44, the Activity (Influenza A virus) was “inactive” and the Activity (Influenza A virus H3N2) was “inactive”. For the same compound, the Activity (Influenza B virus) was “inactive”.
